SMILES strings stand for the structures.

From ChEMBL document CHEMBL5365494, “Bis-6-amidino-benzothiazole Derivative that Cures Experimental Stage 1 African Trypanosomiasis with a Single Dose” (J Med Chem, 2023) come the findings set out here.

Series [1] can be described thus: Cytotoxicity against rat L6 cells assessed as cell growth inhibition incubated for 6 days by resazurin dye based assay. The format is toxicity. An outline of the steps:
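Rat L6 myoblasts seeded at 1×10⁴ mL⁻¹ in RPMI-1640 with a range of compound concentrations, 6 days at 37 °C; resazurin added, 6 h further, fluorescence ex 545/em 590 nm.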

Series [2] deals with Trypanosoma brucei. Put plainly: Antitrypanosomal activity against blood stream form of Trypanosoma brucei 221a variant assessed as parasite growth inhibition measured after 48 hrs by resazurin dye based fluorescence analysis. The format is functional, organism-based. The settings on record: for EC50: 48 h; for EC90: time 48 hrs. An outline of the steps:
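Bloodstream-form T. b. brucei 221a (MiTat1.2a) in modified Iscove's medium at 37 °C, started at 2.5×10^4 mL^-1 with a concentration range. After 48 h, resazurin was added for a further 16 h. Fluorescence read at ex 545/em 590 nm. EC50 and EC90 taken from three independent replicates.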

The nature of series [3]: Selectivity index, ratio of EC50 for cytotoxicity against rat L6 cells to EC50 for antitrypanosomal activity against bloodstream form of Trypanosoma brucei brucei 221a variant. The settings on record: read-out: Ratio EC50. The format is toxicity, cell-based. An outline of the steps:
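L6 rat myoblasts seeded at 1×10^4 mL^-1 in RPMI-1640 with a compound concentration range for 6 days at 37 °C. Resazurin added for 6 h, then fluorescence read.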

Series [4] can be described thus: Apparent permeability across apical to basolateral side in MDCK-MDR1 cells at 10 uM measured for 60 mins by LC-MS/MS analysis. Format: ADME, cell-based, Canis lupus familiaris. As to conditions: dog. Put shortly: (§1)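 MDCKII-hMDR1 monolayers on inserts, compound 10 μM (1% DMSO) in duplicate, 60 min at 37 °C, bidirectional, with and without elacridar 2 μM. Amprenavir as P-gp control, Lucifer yellow for monolayer integrity; compound quantified by LC–MS/MS.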

Series [5] is described as follows: Metabolic stability in mouse liver microsomes assessed as half life at 1 uM measured upto 60 mins in presence of NADPH by LC-MS/MS analysis. Format: ADME, Microsome. The settings on record: 1 h.
Series [6] is described as follows: Efflux ratio of apparent permeability across basolateral to apical side over apical to basolateral side in MDCK-MDR1 cells at 10 uM measured for 60 mins by LC-MS/MS analysis. As to conditions: dog, mdck-mdr1, 1 h. The format is ADME, cell-based, Canis lupus familiaris. An outline of the steps: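 MDCKII cells overexpressing human MDR1 (P-glycoprotein) grown as monolayers on inserts; bidirectional transport (apical-to-basolateral and basolateral-to-apical) of 10 μM compound (1% DMSO) at 37 °C for 60 min, in duplicate, with and without P-gp inhibitor elacridar (2 μM). Monolayer integrity checked with Lucifer yellow; amprenavir as P-gp control. Compound quantified by LC–MS/MS; efflux ratio = BA Papp/AB Papp.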

Series [7] is described as follows: Apparent permeability across basolateral to apical side in MDCK-MDR1 cells at 10 uM measured for 60 mins by LC-MS/MS analysis. The settings on record: dog, MDCK-MDR1. The format is ADME, cell-based, Canis lupus familiaris. An outline of the steps: as §1

Regarding `N=C(N)c1ccc2nc(CCCCCCc3nc4ccc(C(=N)N)cc4s3)sc2c1`, the EC50 at 6 days in series [1] is 42.5 µM. Moreover, in series [2], the EC50 turned out to be 0.89 µM and the 90% effect concentration (EC90) was 1.52 µM. The selectivity ratio in series [3] worked out at 48.

`N=C(N)c1ccc2nc(CCCc3nc4ccc(C(=N)N)cc4s3)sc2c1`: the EC50 at 6 days in series [1] is above 160 µM. In series [2], the EC50 came to 0.34 µM and the EC90 worked out at 0.75 µM. The selectivity ratio in series [3] is above 470.

For the compound `CSc1ccc(OCc2ncc([N+](=O)[O-])n2C)cc1` [FEXINIDAZOLE], in series [2], the EC50 worked out at 2.4 µM and the 90% effect concentration (EC90) was found to be 4.51 µM.

In the case of `N=C(N)c1ccc2nc(CCCCCCCc3nc4ccc(C(=N)N)cc4s3)sc2c1`, in series [1], the 50% effective concentration (EC50) at 6 days came out at 13.9 µM. Also, in series [2], the EC50 turned out to be 0.74 µM and the EC90 stood at 1.39 µM. The selectivity ratio in series [3] worked out at 18.

In the case of `CC(C)CN(C[C@@H](O)[C@H](Cc1ccccc1)NC(=O)O[C@H]1CCOC1)S(=O)(=O)c1ccc(N)cc1` [AMPRENAVIR], in series [4], the Papp A→B at 1 h, 10 µM was determined as 0.5 ×10⁻⁶ cm/s.

As to `c1cc2nc(CCc3nc4ccc(C5=NCCN5)cc4s3)sc2cc1C1=NCCN1`, in series [1], the half-maximal effective concentration (EC50) at 6 days was 80.6 µM. Besides, in series [2], the concentration giving a half-maximal response (EC50) was determined as 3.64 µM and the concentration for an effect of 90% (EC90) worked out at 7.82 µM. In series [3], the selectivity ratio was 22.

As for `c1cc2nc(C3CCC(c4nc5ccc(C6=NCCCN6)cc5s4)CC3)sc2cc1C1=NCCCN1` (stereo not drawn), the EC50 at 6 days in series [1] was above 130 µM. In series [2], the EC50 worked out at 0.021 µM and the 90% effect concentration (EC90) is 0.031 µM. Also, the selectivity ratio in series [3] is above 6200.

Turning to `c1cc2nc(CCCCCc3nc4ccc(C5=NCCN5)cc4s3)sc2cc1C1=NCCN1`, the half-maximal effective concentration (EC50) at 6 days in series [1] was 93.5 µM. In series [2], the EC50 amounted to 1.56 µM and the 90% effect concentration (EC90) was 2.11 µM. The selectivity ratio in series [3] was found to be 60.

As for `c1cc2nc(CCc3nc4ccc(C5=NCCCN5)cc4s3)sc2cc1C1=NCCCN1`, the EC50 at 6 days in series [1] is above 140 µM. Further, in series [2], the EC50 worked out at 2.38 µM and the 90% effect concentration (EC90) came out at 3.48 µM. For the same compound, the selectivity ratio in series [3] is above 59.

For `N=C(N)c1ccc2nc(CCc3nc4ccc(C(=N)N)cc4s3)sc2c1`, in series [1], the concentration giving a half-maximal response (EC50) at 6 days was above 170 µM. In addition, in series [2], the concentration for a half-maximal effect (EC50) was 0.25 µM and the EC90 is 0.4 µM. Further, the selectivity ratio in series [3] is above 680.

Take `N=C(N)c1ccc2nc(CCCCc3nc4ccc(C(=N)N)cc4s3)sc2c1`: in series [1], the half-maximal effective concentration (EC50) at 6 days is 134 µM. Besides, in series [2], the EC50 was found to be 0.063 µM and the EC90 is 0.131 µM. The selectivity ratio in series [3] was 2100.

Turning to `c1cc2nc(CCCCc3nc4ccc(C5=NCCCN5)cc4s3)sc2cc1C1=NCCCN1`, the concentration for a half-maximal effect (EC50) at 6 days in series [1] was above 130 µM. Moreover, in series [2], the EC50 was determined as 0.19 µM and the EC90 was determined as 0.31 µM. Further, the selectivity ratio in series [3] is above 680.

Regarding `c1cc2nc(CCCCCCc3nc4ccc(C5=NCCN5)cc4s3)sc2cc1C1=NCCN1`, the EC50 at 6 days in series [1] is 10.9 µM. Further, in series [2], the EC50 stood at 0.82 µM and the EC90 amounted to 1.88 µM. For the same compound, the selectivity ratio in series [3] came to 13.

As to `c1cc2nc(C3CCC(c4nc5ccc(C6=NCCN6)cc5s4)CC3)sc2cc1C1=NCCN1` (stereo not drawn), the concentration for a half-maximal effect (EC50) at 6 days in series [1] came to 4.15 µM. Moreover, in series [2], the concentration for a half-maximal effect (EC50) was 0.24 µM and the EC90 amounted to 0.49 µM. Further, the selectivity ratio in series [3] is 17.

With `C[C@]12CC[C@H]3[C@@H](CCC4=CC(=O)CC[C@@]43C)[C@@H]1CC[C@@H]2O` [TESTOSTERONE], the t1/2 in series [5] came to 6.7 min.

As to `c1cc2nc(CCCc3nc4ccc(C5=NCCN5)cc4s3)sc2cc1C1=NCCN1`, the EC50 at 6 days in series [1] is above 150 µM. Also, in series [2], the EC50 was 5.39 µM and the EC90 is 9.01 µM. In series [3], the selectivity ratio was above 28.

`c1cc2nc(CCCCc3nc4ccc(C5=NCCN5)cc4s3)sc2cc1C1=NCCN1`: in series [1], the concentration for a half-maximal effect (EC50) at 6 days came to 93 µM. Further, in series [2], the EC50 turned out to be 1.14 µM and the 90% effect concentration (EC90) was determined as 1.87 µM. For the same compound, in series [3], the selectivity ratio came to 82.

`c1cc2nc(CCCCCCCc3nc4ccc(C5=NCCN5)cc4s3)sc2cc1C1=NCCN1`: the EC50 at 6 days in series [1] worked out at 6.85 µM. Also, in series [2], the EC50 turned out to be 1.49 µM and the EC90 stood at 2.52 µM. In series [3], the selectivity ratio was determined as 4.6.

For `O=C(O)Cc1ccccc1Nc1c(Cl)cccc1Cl` [DICLOFENAC], in series [6], the Ratio was 0.7. In addition, the Papp B→A at 1 h, 10 µM in series [7] came to 31.2 ×10⁻⁶ cm/s. Moreover, the apparent permeability from apical to basolateral (Papp A→B) at 1 h, 10 µM in series [4] worked out at 47.3 ×10⁻⁶ cm/s.

Consider `N=C(N)c1ccc2nc(/C=C/c3nc4ccc(C(=N)N)cc4s3)sc2c1`, for which the EC50 at 6 days in series [1] came out at 2.48 µM. Also, in series [2], the EC50 came out at 0.012 µM and the EC90 was 0.022 µM. Also, the selectivity ratio in series [3] turned out to be 210.

For `N=C(N)c1ccc2nc(CCCCCc3nc4ccc(C(=N)N)cc4s3)sc2c1`, in series [1], the EC50 at 6 days is 114 µM. Moreover, in series [2], the EC50 is 0.098 µM and the 90% effect concentration (EC90) turned out to be 0.145 µM. For the same compound, in series [3], the selectivity ratio came out at 1200.

`Cn1c(=O)c2c(ncn2C)n(C)c1=O` [CAFFEINE]: the t1/2 in series [5] was above 60 min.

Take `C(=C\c1nc2ccc(C3=NCCN3)cc2s1)/c1nc2ccc(C3=NCCN3)cc2s1`: the EC50 at 6 days in series [1] is 4.1 µM. For the same compound, in series [2], the half-maximal effective concentration (EC50) came to 0.19 µM and the 90% effect concentration (EC90) turned out to be 0.68 µM. Further, in series [3], the selectivity ratio was found to be 22.

Take `C(=C\c1nc2ccc(C3=NCCCN3)cc2s1)/c1nc2ccc(C3=NCCCN3)cc2s1`: the 50% effective concentration (EC50) at 6 days in series [1] came to 51.8 µM. For the same compound, in series [2], the EC50 amounted to 0.1 µM and the concentration for an effect of 90% (EC90) is 0.16 µM. Besides, the selectivity ratio in series [3] amounted to 520.

Turning to `c1cc2nc(CCCCCCc3nc4ccc(C5=NCCCN5)cc4s3)sc2cc1C1=NCCCN1`, the concentration for a half-maximal effect (EC50) at 6 days in series [1] is above 130 µM. Moreover, in series [2], the EC50 was found to be 0.028 µM and the EC90 was found to be 0.056 µM. Besides, the selectivity ratio in series [3] was above 4600.
